# From the RNAGym collection of RNA variant scans (doi:10.1126/science.aae0568)
# Variants at the floor of the assay were thinned out.
# B1: tRNA (parent)
# chain: GUUCCGUUGGCGUAAUGGUAACGCGUCUCCCUCCUAAGGAGAAGACUGCGGGUUCGAGUCCCGUACGGAACG
# Variants of: B1
# Assay: yeast fitness relative to wild type (ratio to wild type); higher = fitter; tRNA-Arg(CCU), competitive growth, 37 C, YPD
# Outline: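 A pool of Saccharomyces cerevisiae strains, each with a tRNA-Arg(CCU) gene variant at the native genomic locus, was competed in YPD at 37°C for 24 hours across six parallel replicates. The variants had been chemically synthesised at a 3% per-site mutation rate over 69 sites, and gene amplicons before and after competition were read by 100-nucleotide paired-end sequencing. Darwinian fitness relative to wild type rested on changes in genotype frequencies. Genotypes required ≥ 100 starting reads, and estimates < 0.5 were set to 0.5.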
row,Variant,yeast fitness
1,U8A G67C,0.736
2,U8A G67U,0.636
3,U8A U13A A14C U16A,≤ 0.5
4,U8A U13A A14C U16C G67A,≤ 0.5
5,U8A U13A A15U C46G A69U,≤ 0.5
6,U8A U13A C29G A45C G68C A69G,≤ 0.5
7,U8A U13C,0.747
8,U8A U16A C27G C31A U59C C61U,≤ 0.5
9,U8A U16A C27G U59C C61U,≤ 0.5
10,U8A U16A G23A C34U G39A G58C,0.559
11,U8A U16G,0.628
12,U8A U16G C31U C34A A37U G41C,0.525
13,U8A U19C,0.805
14,U8A U19C A21C G39C,≤ 0.5
15,U8A U19C A21C G39C C61U,≤ 0.5
16,U8A U19C C31A U35G A43G U47C G52U G67A,≤ 0.5
17,U8A U19C G48C U59A C66U,0.671
18,U8A U19G C22U,≤ 0.5
19,U8A U19G C24G U32A,≤ 0.5
20,U8A U26A C29A A65C,0.761
21,U8A U26A C29A C62U,0.537
22,U8A U26C G39C A43G,≤ 0.5
23,U8A U26G C29A C46U G58A,≤ 0.5
24,U8A U26G C29A C46U G58A G63A,≤ 0.5

row,Variant,yeast fitness
1,U8A U26G C46G,≤ 0.5
2,U8A U26G U35C G63A A70G,≤ 0.5
3,U8A U28A C31G A65U A69C,≤ 0.5
4,U8A U28A C33A A36U,0.541
5,U8A U28A C33A A36U A57G,≤ 0.5
6,U8A U28C C33A,≤ 0.5
7,U8A U28C C61A G67C,≤ 0.5
8,U8A U28C U47A,≤ 0.5
9,U8A U28G,0.661
10,U8A U32A G52A G56C,≤ 0.5
11,U8A U32C,0.648
12,U8A U32C G44C C62U,≤ 0.5
13,U8A U32G A37G U54G G56A,≤ 0.5
14,U8A U35A A36G A57C,≤ 0.5
15,U8A U35A G44C A45U,0.64
16,U8A U35G,≤ 0.5
17,U8A U47A,0.619
18,U8A U47C,0.723
19,U8A U47G G56A,≤ 0.5
20,U8A U59A C66G A70C,≤ 0.5
21,U8A U64A A65C G68A,≤ 0.5
22,U8A U64G,0.554
23,U8C A14C,0.66
24,U8C A14C A43G,≤ 0.5

row,Variant,yeast fitness
1,U8C A14C C30G,≤ 0.5
2,U8C A14C C31U,≤ 0.5
3,U8C A14C G50A A57C,≤ 0.5
4,U8C A14G,0.934
5,U8C A14G A20U C30G A37G G44A,≤ 0.5
6,U8C A14G A70U,0.59
7,U8C A14G C24G C31U C55A,≤ 0.5
8,U8C A14G C27U U32A,≤ 0.5
9,U8C A14G C49U C61U,≤ 0.5
10,U8C A14G G23A,≤ 0.5
11,U8C A14G G23U A65C,≤ 0.5
12,U8C A14U A42C G52A G56C,≤ 0.5
13,U8C A14U C30A,≤ 0.5
14,U8C A14U C34G C46A C62U A69C,≤ 0.5
15,U8C A14U C49A,≤ 0.5
16,U8C A15C A20U,0.544
17,U8C A15C A45C C62G,0.535
18,U8C A15C C34U A37G A40U,≤ 0.5
19,U8C A15C G63A,≤ 0.5
20,U8C A15C U32A A70C,≤ 0.5
21,U8C A15G C61U,0.628
22,U8C A15G G25A C49U A65U,≤ 0.5
23,U8C A15G G38C U64A G68A A69C,≤ 0.5
24,U8C A15G G50A,0.674

row,Variant,yeast fitness
1,U8C A15U,0.849
2,U8C A15U C22G C31U A57C U64A G68A,≤ 0.5
3,U8C A15U C33G C62G,≤ 0.5
4,U8C A15U G25A C34G U54A,≤ 0.5
5,U8C A15U G25A C34G U54A A65U,0.541
6,U8C A15U U16A U26A,≤ 0.5
7,U8C A20C,0.985
8,U8C A20C A21C A36U A45C,≤ 0.5
9,U8C A20C C22A C24U,≤ 0.5
10,U8C A20C G38A U53A,≤ 0.5
11,U8C A20C G56A C61U,0.532
12,U8C A20G,0.941
13,U8C A20G C27U C30U A42G C60A,0.711
14,U8C A20G C66A,≤ 0.5
15,U8C A20U,0.92
16,U8C A20U A21U U26G C31A A45U,0.54
17,U8C A20U C30G A37G G44A,≤ 0.5
18,U8C A20U U28A C62U G67U,≤ 0.5
19,U8C A21C C30U G52A,≤ 0.5
20,U8C A21G,1.03
21,U8C A21G C33U A36G A43U A65U A70G,≤ 0.5
22,U8C A21G C46U C62U,0.699
23,U8C A21U A69U,0.527
24,U8C A21U C24U U32A C55G,≤ 0.5

row,Variant,yeast fitness
1,U8C A21U C27G C29U U32C,≤ 0.5
2,U8C A21U C27U G38C C61G,0.553
3,U8C A21U C34A A40C,0.627
4,U8C A21U G39C G50A,≤ 0.5
5,U8C A21U G56C G63A U64C G67C,≤ 0.5
6,U8C A21U U32A C55G U59C,≤ 0.5
7,U8C A36C,0.577
8,U8C A36C G41A G68A A69C,≤ 0.5
9,U8C A36C G67C,≤ 0.5
10,U8C A36G A70C,0.644
11,U8C A36G G44A C46U,0.674
12,U8C A36U G38A A45U C49U C61G,≤ 0.5
13,U8C A36U G38A A65C,0.579
14,U8C A37C C49G,≤ 0.5
15,U8C A37C G51A,≤ 0.5
16,U8C A37G G38C,≤ 0.5
17,U8C A37G G38C G51A,≤ 0.5
18,U8C A37G G39C,≤ 0.5
19,U8C A40C,1.02
20,U8C A40C A65C G68C,≤ 0.5
21,U8C A40G,0.877
22,U8C A40G A43C A69U,≤ 0.5
23,U8C A40U,0.903
24,U8C A40U A45G,0.527

row,Variant,yeast fitness
1,U8C A42G,0.995
2,U8C A42G C55A,≤ 0.5
3,U8C A42G C61U,0.526
4,U8C A42U A43G,0.507
5,U8C A42U G63A A70G,≤ 0.5
6,U8C A42U U53A,≤ 0.5
7,U8C A43C C49G A57G,≤ 0.5
8,U8C A43G,0.93
9,U8C A43G A70C,0.74
10,U8C A43U,1.03
11,U8C A45C A65C,≤ 0.5
12,U8C A45C A69U,0.765
13,U8C A45C C62G A65C,≤ 0.5
14,U8C A45C G56A,0.798
15,U8C A45G C49A,0.574
16,U8C A45U,0.923
17,U8C A65U,0.957
18,U8C A70U,0.994
19,U8C C11A A15C C49U A57G C61U,≤ 0.5
20,U8C C11A A42G A43U C46U C62U,≤ 0.5
21,U8C C11A A43U G48C C60G,≤ 0.5
22,U8C C11A G25C C29U A65C A70U,≤ 0.5
23,U8C C11A G25C U28A A40U,≤ 0.5
24,U8C C11A U19G A36G U54C A69C,≤ 0.5

row,Variant,yeast fitness
1,U8C C11G A15C A70C,≤ 0.5
2,U8C C11G A15U A20G A21G G38C C60G,0.568
3,U8C C11G A69U,≤ 0.5
4,U8C C11G G18C C49A A70C,≤ 0.5
5,U8C C11G G25A C60A C62U G68C,≤ 0.5
6,U8C C11U A15C A21G C24G U28A,≤ 0.5
7,U8C C11U A36U,≤ 0.5
8,U8C C11U C31U,0.576
9,U8C C11U G23A C31U A45C G48A G67A,≤ 0.5
10,U8C C11U G58U C61A,≤ 0.5
11,U8C C11U U16G A21C C31G G39A G56C,≤ 0.5
12,U8C C22A A36C G63C,≤ 0.5
13,U8C C22A A36C G63C G67A,≤ 0.5
14,U8C C22A C29G G44A U64G,≤ 0.5
15,U8C C22A C33G G39C C46U,≤ 0.5
16,U8C C22A C33G G39C C46U G52A C66U,≤ 0.5
17,U8C C22A C33G G39C U54C,≤ 0.5
18,U8C C22A C46A A65U,≤ 0.5
19,U8C C22A G39A U47A,≤ 0.5
20,U8C C22A U47A,≤ 0.5
21,U8C C22G,0.935
22,U8C C22G A37G C60A A70G,≤ 0.5
23,U8C C22G C49U,0.726
